Assay results as given in ChEMBL document CHEMBL1781892, “Microwave assisted synthesis and structure-activity relationship of 4-hydroxy-N'-[1-phenylethylidene]-2H/2-methyl-1,2-benzothiazine-3-carbohydrazide 1,1-dioxides as anti-microbial agents” (2011).

Tests used:
Aspergillus niger [1] = assay: Antifungal activity against Aspergillus niger using 1 x 10^5 spore/100 uL after 72 hrs by microdilution method; type: functional
Aspergillus flavus [2] = assay: Antifungal activity against Aspergillus flavus using 1 x 10^5 spore/100 uL after 72 hrs by microdilution method; type: functional
Aspergillus fumigatus [3] = assay: Antifungal activity against Aspergillus fumigatus using 1 x 10^5 spore/100 uL after 72 hrs by microdilution method; type: functional
Trichoderma viride [4] = assay: Antifungal activity against Trichoderma viride using 1 x 10^5 spore/100 uL after 72 hrs by microdilution method; type: functional
[5] = Antifungal activity against Trichoderma reesei using 1 x 10^5 spore/100 uL after 72 hrs by microdilution method; type: functional
Procedure, shortened: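 Spores washed from malt agar cultures with sterile 0.85% saline plus 0.1% Tween 80, adjusted to about 1.0×10^5 per 100 µl well. Compounds from a 1 mg/ml DMSO stock were serially diluted in malt broth with inoculum in 96-well plates and incubated 72 h at 28 °C. MIC is the lowest concentration with no visible growth under a binocular microscope. DMSO served as negative control.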

Curvularia australiensis [6] = assay: Antifungal activity against Drechslera australiensis using 1 x 10^5 spore/100 uL after 72 hrs by microdilution method; type: functional
Aspergillus niger [7] = assay: Antifungal activity against Aspergillus niger using 1 x 10^5 spore/100 uL assessed as 99.5% fungal killing of original inoculum after 72 hrs by microdilution method; type: functional
Aspergillus flavus [8] = assay: Antifungal activity against Aspergillus flavus using 1 x 10^5 spore/100 uL assessed as 99.5% fungal killing of original inoculum after 72 hrs by microdilution method; type: functional
Aspergillus fumigatus [9] = assay: Antifungal activity against Aspergillus fumigatus using 1 x 10^5 spore/100 uL assessed as 99.5% fungal killing of original inoculum after 72 hrs by microdilution method; type: functional
Trichoderma viride [10] = assay: Antifungal activity against Trichoderma viride using 1 x 10^5 spore/100 uL assessed as 99.5% fungal killing of original inoculum after 72 hrs by microdilution method; type: functional
[11] = Antifungal activity against Trichoderma reesei using 1 x 10^5 spore/100 uL assessed as 99.5% fungal killing of original inoculum after 72 hrs by microdilution method; type: functional
Curvularia australiensis [12] = assay: Antifungal activity against Drechslera australiensis using 1 x 10^5 spore/100 uL assessed as 99.5% fungal killing of original inoculum after 72 hrs by microdilution method; type: functional
Bacillus cereus = assay: Antibacterial activity against Bacillus cereus using 1 x 10^4 CFU/ml inoculum after 24 hrs by microdilution method; type: functional
Bacillus subtilis = assay: Antibacterial activity against Bacillus subtilis using 1 x 10^4 CFU/ml inoculum after 24 hrs by microdilution method; type: functional
Bacillus thuringiensis = assay: Antibacterial activity against Bacillus thuringiensis using 1 x 10^4 CFU/ml inoculum after 24 hrs by microdilution method; type: functional
Staphylococcus aureus = assay: Antibacterial activity against Staphylococcus aureus using 1 x 10^4 CFU/ml inoculum after 24 hrs by microdilution method; type: functional
Escherichia coli = assay: Antibacterial activity against Escherichia coli using 1 x 10^4 CFU/ml inoculum after 24 hrs by microdilution method; type: functional
Pseudomonas aeruginosa = assay: Antibacterial activity against Pseudomonas aeruginosa using 1 x 10^4 CFU/ml inoculum after 24 hrs by microdilution method; type: functional
Salmonella typhi = assay: Antibacterial activity against Salmonella typhi using 1 x 10^4 CFU/ml inoculum after 24 hrs by microdilution method; type: functional, Salmonella enterica subsp. enterica serovar Typhi

Structure (SMILES) | MIC (Aspergillus niger [1]) | MIC (Aspergillus flavus [2]) | MIC (Aspergillus fumigatus [3]) | MIC (Trichoderma viride [4]) | MIC [5] | MIC (Curvularia australiensis [6]) | MFC (Aspergillus niger [7]) | MFC (Aspergillus flavus [8]) | MFC (Aspergillus fumigatus [9]) | MFC (Trichoderma viride [10]) | MFC [11] | MFC (Curvularia australiensis [12]) | MIC (Bacillus cereus) | MIC (Bacillus subtilis) | MIC (Bacillus thuringiensis) | MIC (Staphylococcus aureus) | MIC (Escherichia coli) | MIC (Pseudomonas aeruginosa) | MIC (Salmonella typhi)
COc1cccc(/C(C)=N/NC(=O)C2=C(O)c3ccccc3S(=O)(=O)N2)c1 | 90.1 ×10⁻² umol | 92.7 ×10⁻² umol | 85.9 ×10⁻² umol | 80.7 ×10⁻² umol | 80 ×10⁻² µmol | 82 ×10⁻² umol | 176.3 ×10⁻² umol | 198.4 ×10⁻² umol | 181.2 ×10⁻² umol | 149.9 ×10⁻² umol | 161 ×10⁻² µmol | 162.7 ×10⁻² umol | 7.2 ×10⁻² umol | 7.5 ×10⁻² umol | 7.7 ×10⁻² umol | 24.5 ×10⁻² umol | 25.6 ×10⁻² umol | 26.7 ×10⁻² umol | 29.3 ×10⁻² umol
C/C(=N\NC(=O)C1=C(O)c2ccccc2S(=O)(=O)N1)c1ccccc1O | >100 ×10⁻² umol | >100 ×10⁻² umol | >100 ×10⁻² umol | >100 ×10⁻² umol | > 100 ×10⁻² µmol | >100 ×10⁻² umol | >200 ×10⁻² umol | >200 ×10⁻² umol | >200 ×10⁻² umol | >200 ×10⁻² umol | > 200 ×10⁻² µmol | >200 ×10⁻² umol | 4.2 ×10⁻² umol | 4.4 ×10⁻² umol | 4.1 ×10⁻² umol | 17.8 ×10⁻² umol | 19.9 ×10⁻² umol | 20.6 ×10⁻² umol | 22.7 ×10⁻² umol
C/C(=N\NC(=O)C1=C(O)c2ccccc2S(=O)(=O)N1C)c1cccc(O)c1 | >100 ×10⁻² umol | >100 ×10⁻² umol | >100 ×10⁻² umol | >100 ×10⁻² umol | > 100 ×10⁻² µmol | >100 ×10⁻² umol | >200 ×10⁻² umol | >200 ×10⁻² umol | >200 ×10⁻² umol | >200 ×10⁻² umol | > 200 ×10⁻² µmol | >200 ×10⁻² umol | 4.2 ×10⁻² umol | 4.5 ×10⁻² umol | 4.3 ×10⁻² umol | 18.2 ×10⁻² umol | 19.3 ×10⁻² umol | 21 ×10⁻² umol | 23.1 ×10⁻² umol
